Results taken from ChEMBL document CHEMBL1240362, “Intrapulmonary pharmacokinetics of S-013420, a novel bicyclolide antibacterial, in healthy Japanese subjects” (Antimicrob Agents Chemother, 2010).

Columns and labels:
Homo sapiens [1] = assay: Toxicity in healthy human assessed as neutrophil count in bronchoalveolar fluid at […], po administered as single dose after 8 hrs; assay type: organism-based, Lung; design: route oral; conditions: in vivo
Outline: (§1)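 Healthy Japanese male never-smokers, aged 20 to 45 years with normal BMI, got one open-label oral 400 mg suspension dose. Four subjects per time group had one fiber-optic bronchoscopic BAL at the assigned post-dose time. The first aliquot was discarded and the last three were pooled. BAL fluid was held on ice and spun at 400 × g for 5 min at 4°C. Pellet cells were counted by hemocytometer, with a differential count on a stained cytocentrifuge preparation.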

Homo sapiens [2] = assay: Toxicity in healthy human assessed as lymphocytes count in bronchoalveolar fluid at […], po administered as single dose after 2 hrs; assay type: organism-based, Lung; design: route oral; conditions: in vivo; outline: as §1
Homo sapiens [3] = assay: Toxicity in healthy human assessed as other cellular fractions in bronchoalveolar fluid at […], po administered as single dose after 6 hrs; assay type: organism-based, Lung; design: route oral; conditions: in vivo; outline: as §1
Homo sapiens [4] = assay: Toxicity in healthy human assessed as other cellular fractions in bronchoalveolar fluid at […], po administered as single dose after 10 hrs; assay type: organism-based, Lung; design: route oral; conditions: in vivo; outline: as §1
Homo sapiens [5] = assay: Toxicity in healthy human assessed as other cellular fractions in bronchoalveolar fluid at […], po administered as single dose after 24 hrs; assay type: organism-based, Lung; design: route oral; conditions: in vivo; outline: as §1
[6] = Plasma concentration in healthy human at […], po after 2 hrs; assay type: ADME, organism-based; design: route oral
Outline: (§2)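 Healthy nonsmoking Japanese men, 20-45 y, given one oral 400 mg suspension dose. Blood drawn at 0-72 h, spun at 1,600 × g for 10 min at 4°C, plasma kept at −20°C. Drug measured by validated LC/MS/MS, linear 0.005-5 μg/ml. Values are mean ± SD, n = 28. Cmax, Tmax and t1/2,z are model-independent; AUC0-24 by trapezoidal method.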

[7] = Plasma concentration in healthy human at […], po after 4 hrs; assay type: ADME, organism-based; design: route oral; outline: as §2
[8] = Ratio of AUC (0 to 24 hrs) in plasma of healthy human to MIC90 for erythromycin-susceptible Staphylococcus aureus; assay type: functional
[9] = Ratio of AUC (0 to 24 hrs) in plasma of healthy human to MIC90 for Haemophilus influenzae; assay type: functional
[10] = Ratio of AUC (0 to 24 hrs) in […] healthy epithelial lining fluid to MIC90 for Streptococcus pneumoniae; assay type: functional
[11] = Ratio of drug level in alveolar macrophages to plasma in healthy human at 400 mg, po administered as single dose after 4 hrs
[12] = Ratio of drug level in alveolar macrophages to plasma in healthy human at 400 mg, po administered as single dose after 6 hrs
[13] = Ratio of drug level in alveolar macrophages to plasma in healthy human at 400 mg, po administered as single dose after 12 hrs
[14] = Ratio of drug level in epithelial lining fluid to plasma in healthy human at 400 mg, po administered as single dose after 12 hrs
Homo sapiens [15] = assay: Toxicity in healthy human assessed as eosinophil count in bronchoalveolar fluid at 400 mg, po administered as single dose after 4 hrs; conditions: in vivo
Homo sapiens [16] = assay: Toxicity in healthy human assessed as eosinophil count in bronchoalveolar fluid at 400 mg, po administered as single dose after 12 hrs; conditions: in vivo
Homo sapiens [17] = assay: Toxicity in healthy human assessed as eosinophil count in bronchoalveolar fluid at 400 mg, po administered as single dose after 24 hrs; conditions: in vivo
Homo sapiens [18] = assay: Toxicity in healthy human assessed as other cellular fractions in bronchoalveolar fluid at 400 mg, po administered as single dose after 2 hrs; conditions: in vivo
Homo sapiens [19] = assay: Toxicity in healthy human assessed as alveolar macrophage count in bronchoalveolar fluid at 400 mg, po administered as single dose after 6 hrs; conditions: in vivo

concentration at 2 h [6]: 646 ng/mL
concentration at 4 h [7]: 575 ng/mL
Kp at 4 h [11]: 201
Kp at 6 h [12]: 183
Kp at 12 h [13]: 406
Kp at 12 h [14]: 13.8
SMILES: CC[C@H]1OC(=O)[C@H](C)C(=O)[C@H](C)[C@@H](O[C@@H]2O[C@H](C)C[C@H](N(C)C)[C@H]2O)[C@@]2(C)C[C@@H](C)/C(=N\C(C)=O)[C@H](C)[C@@H](OC/C(=N\OCc3ccc(-n4cccn4)nc3)CO2)[C@]1(C)O [MODITHROMYCIN]
Activity (Homo sapiens [1]): 0.1%
Activity (Homo sapiens [2]): 15.3%
Activity (Homo sapiens [3]): 0.1%
Activity (Homo sapiens [4]): 0.5%
Activity (Homo sapiens [5]): 0%
RatioAUC/MIC [8]: 41.8
RatioAUC/MIC [9]: 1.3
RatioAUC/MIC [10]: 1699.2
Activity (Homo sapiens [15]): 0.1%
Activity (Homo sapiens [16]): 0.9%
Activity (Homo sapiens [17]): 0%
Activity (Homo sapiens [18]): 0%
Activity (Homo sapiens [19]): 86.9%
